Assay results taken from PMC13645671 (Nature, 2026).

How the values were obtained:
[1] = test system: LPS-primed human THP-1 monocytic cells; experiment: Nigericin-induced pyroptosis, LDH release; type: cell-based; conditions: LPS-primed THP-1 cells, 25 µM compound
Method in brief: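 THP-1 cells in Opti-MEM with 0.1% FBS were primed for 4 h with 1 µg/ml ultrapure LPS (E. coli O111:B4). They were then stimulated for 2 h with 5 µM nigericin, with or without 25 µM test compound. LDH release was measured by CytoTox 96 and given as a percentage of maximal release by 0.1% Triton X-100.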

[2] = test system: THP-1 cells expressing FKBP–caspase-4; experiment: B/B-induced FKBP–caspase-4 pyroptosis, LDH release; type: cell-based, human; conditions: FKBP–caspase-4 THP-1 cells, 50 nM B/B, 10 µM compound
Method in brief: (§1)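 Unprimed THP-1 cells stably expressing FKBP–caspase-4 or FKBP–caspase-11 were seeded in Opti-MEM with 0.1% FBS. Cells were dimerised with 50 nM B/B, with or without 10 µM test compound, for the indicated times. LDH in the medium was measured by CytoTox 96 and expressed as a percentage of maximal release by 0.1% Triton X-100.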

[3] = test system: THP-1 cells expressing FKBP–caspase-11; experiment: B/B-induced FKBP–caspase-11 pyroptosis, LDH release; type: cell-based, human; conditions: FKBP–caspase-11 THP-1 cells, 50 nM B/B, 10 µM compound
Method in brief: as §1

SMILES	nigericin-induced cell lysis (LDH release), in words [1]	cell death induced by caspase-4, in words [2]	cell death induced by caspase-11, in words [3]
CC(C)(O)c1coc(S(=O)(=O)NC(=O)Nc2c3c(cc4c2CCC4)CCC3)c1 [MCC950]	inhibited	–	–
C[C@H](NC(=O)C(=O)Nc1ccccc1C(C)(C)C)C(=O)N[C@@H](CC(=O)O)C(=O)COc1c(F)c(F)cc(F)c1F [Emricasan, N-[2-(1,1-dimethylethyl)phenyl]-2-oxoglycyl-N-[(1S)-1-(carboxymethyl)-2-oxo-3-(2,3,5,6-tetrafluorophenoxy)propyl]-L-alaninamide]	inhibited	inhibited	inhibited
